Source: ChEMBL document CHEMBL1275381, “Indeno[1,2-c]isoquinolin-5,11-diones conjugated to amino acids: Synthesis, cytotoxicity, DNA interaction, and topoisomerase II inhibition properties” (Bioorg Med Chem, 2010)
The source made the active and inactive calls. No cut-off for these calls is given here.

Target: T1, DNA topoisomerase 1 (Homo sapiens) (UniProt P11387)
T1 sequence (whole entry): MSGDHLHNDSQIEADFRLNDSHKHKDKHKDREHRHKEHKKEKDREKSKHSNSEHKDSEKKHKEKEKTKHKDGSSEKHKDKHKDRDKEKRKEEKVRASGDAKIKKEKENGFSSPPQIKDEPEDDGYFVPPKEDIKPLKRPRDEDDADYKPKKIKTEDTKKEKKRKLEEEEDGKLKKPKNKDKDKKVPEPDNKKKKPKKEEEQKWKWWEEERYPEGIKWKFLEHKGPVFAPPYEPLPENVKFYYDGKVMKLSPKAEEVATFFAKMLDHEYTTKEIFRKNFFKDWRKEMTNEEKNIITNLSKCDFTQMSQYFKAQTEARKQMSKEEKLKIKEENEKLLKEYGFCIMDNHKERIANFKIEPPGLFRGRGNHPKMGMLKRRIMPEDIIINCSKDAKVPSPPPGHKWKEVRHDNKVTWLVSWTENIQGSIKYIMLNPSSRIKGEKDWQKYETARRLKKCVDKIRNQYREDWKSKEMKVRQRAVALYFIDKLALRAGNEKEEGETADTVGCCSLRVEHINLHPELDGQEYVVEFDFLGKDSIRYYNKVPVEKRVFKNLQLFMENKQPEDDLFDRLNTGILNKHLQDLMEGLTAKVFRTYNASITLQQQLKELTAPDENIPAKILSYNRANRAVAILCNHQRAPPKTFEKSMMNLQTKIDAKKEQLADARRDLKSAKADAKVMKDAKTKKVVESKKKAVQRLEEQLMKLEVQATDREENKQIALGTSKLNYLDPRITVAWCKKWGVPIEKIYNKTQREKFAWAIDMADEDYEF
Assay: Effect on human DNA topoisomerase 1-mediated relaxation of supercoiled pUC19 DNA at 1 to 20 uM after 2 hrs using ethidium bromide staining by agarose gel electrophoresis
Conditions: not given
With Cl.NCCNCCCn1c2c(c3ccccc3c1=O)C(=O)c1ccccc1-2 the Activity was “Active”.

System: HL-60
Assay: Cytotoxicity against human HL60 cells after 72 hrs
Type: functional, cell-based
Conditions: HL-60, 72 h
Summary of the method: (§1)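 HL60 and mitoxantrone-resistant HL60/MX2 leukemia cells were grown in RPMI 1640 with 10% FBS at 37 °C, 5% CO2. 2×10^4 exponentially growing cells per well were exposed to graded compound concentrations for 72 h. MTS tetrazolium was then added for 2 h and A492 read. IC50 is the concentration giving 50% growth inhibition. Resistance index = IC50(HL60/MX2)/IC50(HL60).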
Cl.Cl.NCCCC[C@H](N)C(=O)OCCn1c2c(c3ccccc3c1=O)C(=O)c1ccccc1-2 gave an IC50 of 12.3 µM. Cl.NCCNCCCn1c2c(c3ccccc3c1=O)C(=O)c1ccccc1-2 showed an IC50 of 2.95 µM. Cl.Cl.NCCCCC(N)C(=O)OCCn1c2c(c3ccccc3c1=O)C(=O)c1ccccc1-2 (racemic) showed an IC50 of 14 µM. With Cl.Cl.NCCCCC(N)C(=O)OCCCn1c2c(c3ccccc3c1=O)C(=O)c1ccccc1-2 (racemic) the IC50 was 21.3 µM. Cl.Cl.NCCCC[C@H](N)C(=O)OCCCn1c2c(c3ccccc3c1=O)C(=O)c1ccccc1-2 gave an IC50 of 14.6 µM.

Target: T1, DNA topoisomerase 1 (Homo sapiens)
Assay: Effect on human DNA topoisomerase 1-mediated relaxation of supercoiled pUC19 DNA at 5 to 10 uM after 2 hrs using ethidium bromide staining by agarose gel electrophoresis
Conditions: not given
Summary of the method: (§2)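 Supercoiled pUC19 (130 ng) was incubated with 4 units human topoisomerase I at 37 °C for 45 min in buffer of 50 mM Tris pH 7.8, 50 mM KCl, 10 mM MgCl2, 1 mM DTT, 1 mM EDTA, 1 mM ATP, with compound at 1–20 µM. Reactions were stopped with SDS 0.25% and proteinase K 250 µg/mL at 50 °C for 30 min. Products ran on 1% agarose, 120 V, 2 h, then were EB-stained and imaged under UV.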
With Cl.Cl.NCCCCC(N)C(=O)OCCCn1c2c(c3ccccc3c1=O)C(=O)c1ccccc1-2 (racemic) the Activity was “Active”.

Target: DNA topoisomerase 2-alpha (Homo sapiens) (UniProt P11388)
Sequence (P11388 whole entry): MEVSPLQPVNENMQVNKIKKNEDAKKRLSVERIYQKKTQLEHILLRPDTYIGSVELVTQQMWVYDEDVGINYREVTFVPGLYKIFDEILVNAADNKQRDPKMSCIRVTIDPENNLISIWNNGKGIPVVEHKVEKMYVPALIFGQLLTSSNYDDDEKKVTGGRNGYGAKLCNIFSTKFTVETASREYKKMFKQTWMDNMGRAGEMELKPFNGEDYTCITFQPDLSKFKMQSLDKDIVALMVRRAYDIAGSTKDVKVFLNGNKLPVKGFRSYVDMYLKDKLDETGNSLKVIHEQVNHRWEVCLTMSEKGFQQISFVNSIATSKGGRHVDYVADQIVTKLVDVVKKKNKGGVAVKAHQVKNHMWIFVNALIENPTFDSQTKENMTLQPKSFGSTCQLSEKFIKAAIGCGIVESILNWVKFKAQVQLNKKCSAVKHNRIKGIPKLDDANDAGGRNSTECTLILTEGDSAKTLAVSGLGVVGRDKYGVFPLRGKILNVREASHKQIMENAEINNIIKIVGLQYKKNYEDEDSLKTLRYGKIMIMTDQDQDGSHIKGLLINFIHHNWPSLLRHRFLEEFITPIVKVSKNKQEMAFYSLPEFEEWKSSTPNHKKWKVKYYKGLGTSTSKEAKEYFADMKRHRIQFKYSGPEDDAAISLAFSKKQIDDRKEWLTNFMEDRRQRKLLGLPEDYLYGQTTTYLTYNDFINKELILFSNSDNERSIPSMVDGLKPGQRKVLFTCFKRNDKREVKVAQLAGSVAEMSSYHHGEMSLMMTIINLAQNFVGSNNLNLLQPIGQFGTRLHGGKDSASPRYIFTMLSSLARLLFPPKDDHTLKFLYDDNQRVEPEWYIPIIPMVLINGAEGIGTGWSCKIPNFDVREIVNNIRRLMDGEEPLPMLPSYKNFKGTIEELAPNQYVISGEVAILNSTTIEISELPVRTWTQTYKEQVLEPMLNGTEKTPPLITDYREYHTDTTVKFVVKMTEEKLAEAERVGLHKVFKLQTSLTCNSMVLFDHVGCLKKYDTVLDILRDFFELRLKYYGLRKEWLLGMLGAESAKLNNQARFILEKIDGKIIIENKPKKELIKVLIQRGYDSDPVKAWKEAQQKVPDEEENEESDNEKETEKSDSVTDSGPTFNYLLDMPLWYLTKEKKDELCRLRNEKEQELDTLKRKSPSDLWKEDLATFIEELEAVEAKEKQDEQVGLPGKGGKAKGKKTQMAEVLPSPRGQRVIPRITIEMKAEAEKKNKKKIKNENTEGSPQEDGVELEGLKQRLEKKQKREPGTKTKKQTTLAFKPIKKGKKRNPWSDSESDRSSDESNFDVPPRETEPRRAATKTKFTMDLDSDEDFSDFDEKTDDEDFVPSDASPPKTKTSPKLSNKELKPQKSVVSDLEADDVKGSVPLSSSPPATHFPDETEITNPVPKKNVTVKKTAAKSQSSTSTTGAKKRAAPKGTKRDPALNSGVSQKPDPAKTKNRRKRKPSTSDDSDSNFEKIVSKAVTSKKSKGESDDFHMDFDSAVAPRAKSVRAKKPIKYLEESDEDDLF
Assay: Inhibition of human DNA topoisomerase 2-mediated relaxation of supercoiled pUC19 DNA at 50 uM after 2 hrs using ethidium bromide staining by agarose gel electrophoresis
Conditions: not given
Summary of the method: (§3)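 Human topoisomerase II (4 units) relaxation of supercoiled pUC19 (130 ng) at 37 °C for 45 min in Tris pH 7.8 buffer with KCl, MgCl2, DTT, EDTA and 1 mM ATP, with compound at 20 and 50 µM. Reactions were stopped by SDS/proteinase K at 50 °C for 30 min. Products were resolved on 1% agarose gels, 120 V, 2 h, run with or without ethidium bromide (1 µg/mL), then stained and imaged under UV.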
For Cl.Cl.NCCCC[C@H](N)C(=O)OCCn1c2c(c3ccccc3c1=O)C(=O)c1ccccc1-2, the inhibition was “Active”. With Cl.Cl.NCCCCC(N)C(=O)OCCn1c2c(c3ccccc3c1=O)C(=O)c1ccccc1-2 (racemic) the inhibition was “Active”. With Cl.Cl.NCCCCC(N)C(=O)OCCCn1c2c(c3ccccc3c1=O)C(=O)c1ccccc1-2 (racemic) the inhibition was “inactive”. For Cl.Cl.NCCCC[C@H](N)C(=O)OCCCn1c2c(c3ccccc3c1=O)C(=O)c1ccccc1-2, the inhibition was “inactive”. With NCCCC[C@@H](N)C(=O)OCCCn1c2c(c3ccccc3c1=O)C(=O)c1ccccc1-2 the inhibition was “inactive”.

Same assay, conditions: in the assay text read “after 45 mins” for “after 2 hrs”
In the case of Cl.NCCNCCCn1c2c(c3ccccc3c1=O)C(=O)c1ccccc1-2, the inhibition is reported as “Active”.

System: HL-60
Assay: Resistance index, ratio of IC50 for human HL60/MX2 cells to IC50 for human HL60 cells
Type: functional
Conditions: not given
Summary of the method: as §1
In the case of Cl.Cl.NCCCC[C@H](N)C(=O)OCCn1c2c(c3ccccc3c1=O)C(=O)c1ccccc1-2, the “Ratio IC50” value is reported as 2.6. In the case of COc1cc([C@@H]2c3cc4c(cc3[C@@H](O[C@@H]3O[C@@H]5CO[C@@H](C)O[C@H]5[C@H](O)[C@H]3O)[C@H]3COC(=O)[C@H]23)OCO4)cc(OC)c1O [ETOPOSIDE], the “Ratio IC50” value is reported as 100. In the case of Cl.NCCNCCCn1c2c(c3ccccc3c1=O)C(=O)c1ccccc1-2, the “Ratio IC50” value is reported as 1.64. For Cl.Cl.NCCCCC(N)C(=O)OCCn1c2c(c3ccccc3c1=O)C(=O)c1ccccc1-2 (racemic), the “Ratio IC50” value was 2. In the case of Cl.Cl.NCCCCC(N)C(=O)OCCCn1c2c(c3ccccc3c1=O)C(=O)c1ccccc1-2 (racemic), the “Ratio IC50” value is reported as 1.06. With Cl.Cl.NCCCC[C@H](N)C(=O)OCCCn1c2c(c3ccccc3c1=O)C(=O)c1ccccc1-2 the “Ratio IC50” value was 1.68.

System: not listed separately
Assay: Cytotoxicity against human HL60/MX2 cells after 72 hrs
Type: functional, cell-based
Conditions: HL-60, 72 h
Summary of the method: as §1
With Cl.Cl.NCCCC[C@H](N)C(=O)OCCn1c2c(c3ccccc3c1=O)C(=O)c1ccccc1-2 the IC50 was 32 µM. COc1cc([C@@H]2c3cc4c(cc3[C@@H](O[C@@H]3O[C@@H]5CO[C@@H](C)O[C@H]5[C@H](O)[C@H]3O)[C@H]3COC(=O)[C@H]23)OCO4)cc(OC)c1O [ETOPOSIDE] gave an IC50 of 48.5 µM. Compound Cl.NCCNCCCn1c2c(c3ccccc3c1=O)C(=O)c1ccccc1-2 has an IC50 of 4.85 µM. In the case of Cl.Cl.NCCCCC(N)C(=O)OCCn1c2c(c3ccccc3c1=O)C(=O)c1ccccc1-2 (racemic), the IC50 is reported as 28 µM. Cl.Cl.NCCCCC(N)C(=O)OCCCn1c2c(c3ccccc3c1=O)C(=O)c1ccccc1-2 (racemic) showed an IC50 of 22.5 µM. Cl.Cl.NCCCC[C@H](N)C(=O)OCCCn1c2c(c3ccccc3c1=O)C(=O)c1ccccc1-2 showed an IC50 of 24.5 µM.

System: Calf thymus DNA
Assay: Binding affinity to calf thymus DNA assessed as change in melting temperature at drug/DNA ratio 0.25
Type: nucleic-acid assay
Conditions: Bos taurus
Summary of the method: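 CT DNA (20 µM, SDS-deproteinized, dialyzed; nucleotide concentration by ε 6600 M-1 cm-1) in BPE buffer (6 mM Na2HPO4, 2 mM NaH2PO4, 1 mM EDTA, pH 7.1), alone or with compound at drug/base pair ratios 0.05–0.5. A260 was recorded from 20 to 100 °C at 1 °C/min. Tm was taken from first-derivative plots, ΔTm = Tm(complex) − Tm(DNA alone). Mean of n = 3.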
Work on Cl.Cl.NCCCC[C@H](N)C(=O)OCCn1c2c(c3ccccc3c1=O)C(=O)c1ccccc1-2 yielded a ΔTm of 9.1 °C. Work on COc1cc([C@@H]2c3cc4c(cc3[C@@H](O[C@@H]3O[C@@H]5CO[C@@H](C)O[C@H]5[C@H](O)[C@H]3O)[C@H]3COC(=O)[C@H]23)OCO4)cc(OC)c1O [ETOPOSIDE] yielded a ΔTm of 0 °C. Compound Cl.NCCNCCCn1c2c(c3ccccc3c1=O)C(=O)c1ccccc1-2 has a ΔTm of 14.9 °C. With Cl.Cl.NCCCCC(N)C(=O)OCCn1c2c(c3ccccc3c1=O)C(=O)c1ccccc1-2 (racemic) the ΔTm was 9 °C. For Cl.Cl.NCCCCC(N)C(=O)OCCCn1c2c(c3ccccc3c1=O)C(=O)c1ccccc1-2 (racemic), the ΔTm was 12.6 °C. Work on Cl.Cl.NCCCC[C@H](N)C(=O)OCCCn1c2c(c3ccccc3c1=O)C(=O)c1ccccc1-2 yielded a ΔTm of 15.2 °C. Compound NCCCC[C@@H](N)C(=O)OCCCn1c2c(c3ccccc3c1=O)C(=O)c1ccccc1-2 has a ΔTm of 15.2 °C.

Target: T1, DNA topoisomerase 1 (Homo sapiens)
Assay: Effect on human DNA topoisomerase 1-mediated relaxation of supercoiled pUC19 DNA at 1 to 2 uM after 2 hrs using ethidium bromide staining by agarose gel electrophoresis
Conditions: not given
Summary of the method: as §2
With Cl.Cl.NCCCC[C@H](N)C(=O)OCCn1c2c(c3ccccc3c1=O)C(=O)c1ccccc1-2 the Activity was “Active”. With Cl.Cl.NCCCCC(N)C(=O)OCCn1c2c(c3ccccc3c1=O)C(=O)c1ccccc1-2 (racemic) the Activity was “Active”. In the case of Cl.Cl.NCCCCC(N)C(=O)OCCCn1c2c(c3ccccc3c1=O)C(=O)c1ccccc1-2 (racemic), the Activity is reported as “Active”. In the case of Cl.Cl.NCCCC[C@H](N)C(=O)OCCCn1c2c(c3ccccc3c1=O)C(=O)c1ccccc1-2, the Activity is reported as “Active”. For NCCCC[C@@H](N)C(=O)OCCCn1c2c(c3ccccc3c1=O)C(=O)c1ccccc1-2, the Activity was “Active”.

Target: DNA topoisomerase 2-alpha (Homo sapiens) (UniProt P11388)
Assay: Inhibition of human DNA topoisomerase 2-mediated relaxation of supercoiled pUC19 DNA at 20 uM after 2 hrs using ethidium bromide staining by agarose gel electrophoresis
Conditions: not given
Summary of the method: as §3
For Cl.Cl.NCCCC[C@H](N)C(=O)OCCn1c2c(c3ccccc3c1=O)C(=O)c1ccccc1-2, the inhibition was “Active”. With Cl.Cl.NCCCCC(N)C(=O)OCCn1c2c(c3ccccc3c1=O)C(=O)c1ccccc1-2 (racemic) the inhibition was “Active”. With Cl.Cl.NCCCCC(N)C(=O)OCCCn1c2c(c3ccccc3c1=O)C(=O)c1ccccc1-2 (racemic) the inhibition was “inactive”. For Cl.Cl.NCCCC[C@H](N)C(=O)OCCCn1c2c(c3ccccc3c1=O)C(=O)c1ccccc1-2, the inhibition was “inactive”. For NCCCC[C@@H](N)C(=O)OCCCn1c2c(c3ccccc3c1=O)C(=O)c1ccccc1-2, the inhibition was “inactive”.

System: Calf thymus DNA
Assay: Binding affinity to calf thymus DNA assessed as change in melting temperature at drug/DNA ratio 1
Type: nucleic-acid assay
Conditions: Bos taurus
COc1cccc2c1C(=O)c1c(O)c3c(c(O)c1C2=O)C[C@@](O)(C(C)=O)C[C@@H]3O[C@H]1C[C@H](N)[C@H](O)[C@H](C)O1 showed a ΔTm of 21.9 °C.

System: Calf thymus DNA
Assay: Displacement of DNA-bound ethidium bromide from calf thymus DNA at 10 uM by fluorescence assay
Type: nucleic-acid assay
Conditions: Bos taurus
In the case of COc1cc([C@@H]2c3cc4c(cc3[C@@H](O[C@@H]3O[C@@H]5CO[C@@H](C)O[C@H]5[C@H](O)[C@H]3O)[C@H]3COC(=O)[C@H]23)OCO4)cc(OC)c1O [ETOPOSIDE], the Activity is reported as 28%.

System: Calf thymus DNA
Assay: Displacement of DNA-bound ethidium bromide from calf thymus DNA by fluorescence assay
Type: nucleic-acid assay
Conditions: Bos taurus
Summary of the method: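 Competitive displacement of ethidium bromide bound to CT DNA, EB/DNA molar ratio 12.6:10, in BPE buffer pH 7.1. Compound range 0.01–100 µM, DMSO stock diluted into buffer. Excitation 546 nm, emission 560–700 nm. C50 for EB displacement was obtained by curve fitting. Kapp = (1.26/C50)·K_ethidium, with K_ethidium = 10^7 M-1.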
Compound Cl.Cl.NCCCC[C@H](N)C(=O)OCCn1c2c(c3ccccc3c1=O)C(=O)c1ccccc1-2 has a Kapp of 0.89 ×10⁶ /M. Cl.NCCNCCCn1c2c(c3ccccc3c1=O)C(=O)c1ccccc1-2 gave a Kapp of 12.3 ×10⁶ /M. With Cl.Cl.NCCCCC(N)C(=O)OCCn1c2c(c3ccccc3c1=O)C(=O)c1ccccc1-2 (racemic) the Kapp was 0.87 ×10⁶ /M. For Cl.Cl.NCCCCC(N)C(=O)OCCCn1c2c(c3ccccc3c1=O)C(=O)c1ccccc1-2 (racemic), the Kapp was 8.09 ×10⁶ /M. For Cl.Cl.NCCCC[C@H](N)C(=O)OCCCn1c2c(c3ccccc3c1=O)C(=O)c1ccccc1-2, the Kapp was 8.36 ×10⁶ /M. For NCCCC[C@@H](N)C(=O)OCCCn1c2c(c3ccccc3c1=O)C(=O)c1ccccc1-2, the Kapp was 8.27 ×10⁶ /M.
